Assay results reported in publication PMC6282495 (Clinical Pharmacology and Therapeutics, 2018).
“Also recorded” adds a separate entry of the source. Like-named read-outs stand apart in the source and are kept apart here. Blank lines part the entries; values can stand above or below the molecule they belong to.

Legend:
DPP1 = conditions: once daily, 21 days of dosing; cited from earlier work
NSP activity = conditions: 21 days of dosing; cited from earlier work
[1] = cited from earlier work
[2] = AZD7986 plasma pharmacokinetics; type: in vivo, human
Procedure, shortened: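 Healthy male subjects received oral AZD-class test compound. In Part I, single doses of 5–65 mg were given to cohorts of nine, three of them on placebo, with plasma sampled up to 96 h. In Part II, 10, 25 or 40 mg were given once daily for 21 or 28 days, with sampling up to 24 h after the first dose and 96 h after the last. Steady state was checked from predose levels on Days 18–20 and 21/28. Parameters came from noncompartmental analysis.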

Population PK model = type: in vivo, human
Procedure, shortened: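 Pooled Part I and II plasma concentrations (5–65 mg single doses; 10–40 mg once daily) were fitted with a three-compartment model. It had first-order absorption with lag, a dose-dependent bioavailability power model (relative bioavailability at 5 mg fixed to 1), and volumes per kg bodyweight. Slow peripheral volume and bioavailability were allowed to change between first dose and steady state. Interindividual variability was on Vc, CL, Frel, ka and Alag, with additive log-scale error. Estimates carry 90% CI, with visual predictive checks from 1,000 simulations.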

[3] = system: whole blood neutrophil elastase (NE) activity; experiment: Whole blood NE activity; type: in vivo, human
Procedure, shortened: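 Part II only: healthy males on 10, 25 or 40 mg once daily for 21 or 28 days, or placebo (pooled). Whole-blood NE activity was expressed as percent change from each subject's baseline, […]. The 25 and 40 mg cohorts had follow-up visits up to 1 month after leaving the unit. ANC-normalized activity was fitted with a transit-compartment maturation model in which plasma concentration inhibits entry into the first compartment via a sigmoid Hill function. Blood neutrophil half-life was fixed from literature and maximal inhibition was fixed at complete.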

[4] = Safety and tolerability in healthy subjects; type: in vivo, human
efflux transporters = experiment: In-house data on efflux transporter substrate status; type: in vitro ADME
[5] = In-house data on metabolic clearance routes and plasma protein binding; type: in vitro ADME
[6] = system: activation of NSPs (NE, Pr3, and CatG) in human primary bone marrow-derived CD34+ neutrophil progenitor cells; conditions: cited from earlier work
[7] = between first dose and steady state

SMILES: CC[C@@H](/C=C/C(=O)N1CCc2ccccc21)NC(=O)C1(N)CCOCC1 [GSK2793660]
- DPP1 inhibition in whole blood (DPP1): sustained inhibition; also recorded: sustained, near‐complete
- Effect on NSP activity (NSP activity): no clear effect
- half-life ([1]; administered once daily): 1.5 h
- Cases of skin desquamation [1]: seven
- Downstream effect reported on skin [1]: epidermal desquamation on palmar and plantar surfaces

- half-life ([2]; male, human, plasma, po, Terminal half-life, after a single oral dose): 20 to 26 h
- Time of maximum plasma levels (Cmax) after dosing ([2]; oral dosing, healthy subjects): 0.5 to 1.5 h
- Increase in oral bioavailability (Population PK model; between 5 and 65 mg, power model): ~2 fold
- Fsteadystate_change, percent change in bioavailability (Population PK model; [7]): 24.3%
- Vp,slow,steadystate_change, percent change in volume of slowly equilibrating tissue compartment (Population PK model; [7]): 34%
- Alag, absorption lag time (Population PK model; population PK model estimate): 0.159 h
- CL, apparent clearance from central compartment (Population PK model; population PK model estimate): 12.0 L/h
- IIV Alag, interindividual variability in Alag (Population PK model; population PK model estimate): 21.3%
- IIV CL, interindividual variability in CL (Population PK model; population PK model estimate): 22.2%
- IIV Frel, interindividual variability in Frel (Population PK model; population PK model estimate): 18.2%
- IIV Vc, interindividual variability in Vcentral (Population PK model; population PK model estimate): 53.6%
- IIV ka, interindividual variability in ka (Population PK model; population PK model estimate): 28.8%
- Qfast, apparent intercompartmental clearance between plasma and rapidly equilibrating tissues (Population PK model; population PK model estimate): 122 L/h
- Qslow, apparent intercompartmental clearance between plasma and slowly equilibrating tissues (Population PK model; population PK model estimate): 14.7 L/h
- Vc, apparent volume per kg bodyweight of central plasma compartment (Population PK model; population PK model estimate): 0.368 L/kg
- Vp,fast, apparent volume per kg bodyweight of rapidly equilibrating tissue compartment (Population PK model; population PK model estimate): 2.45 L/kg
- ka, absorption rate constant (Population PK model; population PK model estimate): 0.809 h⁻¹
- Fslope, slope parameter for bioavailability vs. dose power model (Population PK model; relative to 5 mg single dose): 0.228
- Vp,slow, apparent volume per kg bodyweight of slowly equilibrating tissue compartment (Population PK model; single dose, population PK model estimate): 1.97 L/kg
- IIV IC50, interindividual variability in IC50 ([3]; PK-PD model): 33.3%
- Saturable metabolic clearance routes or plasma protein binding [5]: does not indicate
SMILES: Cn1c(=O)oc2ccc(-c3ccc(C[C@@H](C#N)NC(=O)[C@@H]4CNCCCO4)cc3)cc21 [AZD7986]
- Observed reduction of whole blood NE activity, on average ([3]; 40 mg dose group, 28 days once daily): more than 50%
- Recovery of NE activity after cessation of dosing ([3]; 25 and 40 mg cohorts, follow-up visits): recovers once treatment is stopped
- nH, Hill coefficient ([3]; PK-PD model, Imax fixed to 1 (100%)): 0.697
- Average time to steady state of whole blood NE activity after initiation of dosing ([3]; implied by estimated MTT, N and PK): about 25 days
- Start of response in whole blood NE activity after treatment initiation ([3]; three active doses compared to placebo): ~12 days
- Discontinuation of treatment due to skin AE of lichenoid drug eruption ([4]; 25 mg, Day 13): One subject
- Skin findings of special interest seen in the highest dose group ([4]; Part II, 40 mg, number of subjects): four
- Skin findings of special interest seen in subjects treated with AZD7986 ([4]; Part II, number of subjects): five of the six
- Effect on the number of neutrophils in blood ([4]; Part II, repeated dosing): no clinically significant effect
- Clinical laboratory results, 12-lead ECGs, telemetry results ([4]; Parts I and II): No trends were observed
- Infection risk ([4]; Parts I and II): no signal of increased infection risk
- Serious adverse events ([4]; Parts I and II): No serious adverse events
- Mild gingival bleeding, AZD7986 versus placebo ([4]; gingival probing): no difference
- Overall tolerability ([4]; single doses 5-65 mg, once daily 10-40 mg for 21 or 28 days): well tolerated
- Substrate for efflux transporters (efflux transporters): may be a substrate for efflux transporters
- Hill coefficient ([6]; NE, Pr3 and CatG): ~0.65
- Extent of inhibition of activation of all three NSPs ([6]; concentration-dependent): completely inhibit
- IC50 ([6]; read-out: IC50 for inhibition of NSP activation, NE, Pr3 and CatG): 60 to 200 nM
